An excerpt weighted towards active compounds, which were near 3.2% of everything screened.
OX1R antag-1 – blocks the human orexin 1 receptor. inhibition, % at 5 µM. actives 0.43% (n = 330,000). AID 434989. CHO/OX1R cells, Fluo-8 calcium fluorescence, orexin A;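 active = inhibition above its plate's threshold, mean inhibition of all tested compounds on the plate plus 3 SD, cut at about 37% in these data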
Target sequence (O43613 whole entry, looked up): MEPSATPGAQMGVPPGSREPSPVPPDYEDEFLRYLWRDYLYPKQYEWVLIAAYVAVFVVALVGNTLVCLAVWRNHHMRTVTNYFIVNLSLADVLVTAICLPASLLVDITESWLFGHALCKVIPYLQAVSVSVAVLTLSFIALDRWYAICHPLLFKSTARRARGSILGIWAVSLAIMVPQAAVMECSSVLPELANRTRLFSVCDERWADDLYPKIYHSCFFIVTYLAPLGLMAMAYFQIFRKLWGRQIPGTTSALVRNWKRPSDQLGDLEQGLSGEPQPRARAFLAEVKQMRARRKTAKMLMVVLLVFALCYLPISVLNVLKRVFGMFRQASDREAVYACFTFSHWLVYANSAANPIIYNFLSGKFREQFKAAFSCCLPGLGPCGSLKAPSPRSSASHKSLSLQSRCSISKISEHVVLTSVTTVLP
zfTRPN1 agonist – agonists of zebrafish TRPN1 channel; HEK293 zebrafish TRPN1-YFP, Fluo-8 calcium fluorescence; 100% = response to 87 µM carbachol; activation, % at 3 µM; actives 0.18% (n = 220,000); AID 1424;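 active = activation above its plate's cutoff, the mean activation of test wells on that plate plus 3 SD, cut at about 19% in these data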
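System: zebrafish TRPN1-YFP in HEK293 cells / Dosing: 3 µM single point / Timing: dye loading 1 h at 37 °C, then 30 min room temperature / Signal: Fluo-8 calcium fluorescence, excitation 470-495 nm, emission 515-575 nm / Read-out basis: percent activation from peak over basal fluorescence ratio, control-normalized / Control set: high carbachol 87 µM, low DMSO alone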
TRPML3 agonist – activates the human TRPML3 channel; Q8TDD5; HEK293 TRPML3-YFP, Fluo-8 calcium fluorescence; 100% = the carbachol control signal; activation, % at 3 µM; actives 0.29% (n = 220,000); AID 1448;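 active = activation above its plate's cutoff, the mean activation of the plate's test wells plus 3 SD, cut at about 12% in these data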
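Material: HEK293 cells stably carrying human TRPML3-YFP; compound dosing: single dose, 3 µM final nominal compound, 0.3% DMSO final; incubation: 1-h 37 °C dye load, 5-s basal, 120-s post-compound reads; technique: Fluo-8 intracellular calcium fluorescence, excitation 470-495 nm, emission 515-575 nm; read-out basis: percent activation from peak-to-basal fluorescence ratio, scaled between DMSO and carbachol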
GPR7 antagonist – antagonists of human GPR7 (neuropeptides B/W receptor 1). P48145. GPR7-expressing cells, fluorescence antagonist assay. inhibition, % at 4.4 µM. actives 1.1% (n = 290,000). AID 1861; in the data active = inhibition above about 16%, passing the limit was not always enough;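 also: cells stimulated with the agonist NPW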
Target sequence (P48145 whole entry, looked up): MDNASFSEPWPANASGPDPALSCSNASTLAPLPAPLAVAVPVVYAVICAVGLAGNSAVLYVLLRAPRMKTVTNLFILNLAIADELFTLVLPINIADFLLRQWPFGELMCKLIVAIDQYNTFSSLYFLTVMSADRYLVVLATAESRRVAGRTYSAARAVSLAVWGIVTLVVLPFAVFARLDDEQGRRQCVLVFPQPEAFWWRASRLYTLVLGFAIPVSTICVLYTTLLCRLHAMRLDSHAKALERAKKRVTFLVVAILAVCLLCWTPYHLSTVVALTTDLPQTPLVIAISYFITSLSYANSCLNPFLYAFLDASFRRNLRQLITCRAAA
OX1R antag-2 – antagonists of human orexin 1 receptor (OX1R); actives 1.8% (n = 330,000); OX1R-expressing cells, FRET antagonist read-out; AID 485270; inhibition, % at 6.6 µM; in the data active = inhibition mostly above about 38%, no sharp cut-off; inactive = mostly below about 40%
CHO parental Ca – counter-screen: ATP calcium response change in parental CHO cells; parental CHO-K1, ATP-induced calcium, Fluo-8 fluorescence; inhibition, % at 5.6 µM; actives 0.63% (n = 330,000); AID 463079;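 active = inhibition above that plate's mean sample inhibition plus 3 SD, cut at about 26% in these data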
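material = parental CHO cells | also added = ATP as calcium-mobilizing challenge | dosing = single point at 5.6 µM | detection = intracellular calcium via Fluo-8 no-wash fluorescent dye | read-out = % inhibition | benchmarks = low control ATP plus DMSO, high control DMSO only | repeats = one well per compound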
GPR7 antag conf – confirmation of human GPR7 antagonists. shares compounds with GPR7 antagonist. GPR7-expressing cells, calcium fluorescence antagonist mode. inhibition, % at 4.4 µM. actives 52% (n = 2,400). AID 1952; in the data active = inhibition above about 24%;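 also: stimulated with the GPR7 agonist NPW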
MCHR1 antag – MCHR1 (human) antagonism in GPR7 counter-screen | shares compounds with GPR7 antagonist | MCHR1-expressing cells, fluorescence antagonist assay | inhibition, % at 4.4 µM | actives 62% (n = 2,400); in the data active = inhibition above about 22%
Of the large screens only hits and unclear results are named; the others gave an inactive call (follow-up assays come after a bar, where shown).

O=C(c1cccc(C(F)(F)F)c1)C1CCCN(Cc2cccn2-c2ncccn2)C1 (stereo unspecified)	GPR7 antagonist 21 | GPR7 antag conf 34 | MCHR1 antag 35
Cc1ccc(Cn2nnc(C(=O)Nc3cccc(C)c3C)c2N)cc1	OX1R antag-1 37, zfTRPN1 agonist 36, TRPML3 agonist 17, GPR7 antagonist 61 | GPR7 antag conf 77 | MCHR1 antag 75
O=Cc1ccc(OC2OCCOC2Oc2ccc(C=O)cc2)cc1 (stereo unspecified)	none
COCCCNC(=S)N1CCC(NC(=O)Nc2ccc(C)cc2)CC1	GPR7 antagonist 21 | GPR7 antag conf inactive | MCHR1 antag inactive
Cc1cccc(NS(=O)(=O)c2ccc(C(=O)NCC(c3ccccc3)N(C)C)cc2)c1C (stereo unspecified)	GPR7 antagonist 33 (no result: OX1R antag-1, zfTRPN1 agonist, TRPML3 agonist, OX1R antag-2, CHO parental Ca) | GPR7 antag conf 47 | MCHR1 antag 58
CC(C)Cn1c(N)c(C(=O)COC(=O)c2cnccn2)c(=O)n(C)c1=O	none (no result: zfTRPN1 agonist, TRPML3 agonist, GPR7 antagonist)
COc1cccc(CN(C)C(=O)c2cc(COc3ccc4ncccc4c3)on2)c1	GPR7 antagonist 33, CHO parental Ca 66 | GPR7 antag conf 40 | MCHR1 antag 57
COc1ccc(N=C/C=C2\C=C(c3ccccc3)OC(C)(C)O2)cc1	GPR7 antagonist 29 | GPR7 antag conf inactive | MCHR1 antag inactive
CCCC(C(=O)NC1CCCC1)N(CC1CCCO1)C(=O)CNS(=O)(=O)c1ccc(F)cc1 (stereo unspecified)	none (no result: zfTRPN1 agonist, TRPML3 agonist)
CCc1nnc(SCC(=O)Nc2ccc(N3CCN(S(C)(=O)=O)CC3)cc2)o1	none (no result: zfTRPN1 agonist, TRPML3 agonist)
Cc1ccc(-n2c(=O)c(C#N)cc3c(=O)n4ccccc4nc32)cc1	none
COc1ccc(C2(CNC(=O)C(=O)Nc3ccc(C)cc3)CCOCC2)cc1	none
Cc1ccc(NC(=O)N2CCc3ccccc3C2)c(C)c1	none (no result: zfTRPN1 agonist, TRPML3 agonist)
CCCSC(=O)N(CC)CC(=O)Nc1c(CC)cccc1CC	GPR7 antagonist 26 | GPR7 antag conf 26 | MCHR1 antag 22
COCCNC(=S)N1CCC(NC(=O)Nc2ccc(C)cc2)CC1	none
C/C(=N\NC(=O)Cc1csc(N2CCOCC2)n1)c1ccc(Cl)c(Cl)c1	none
Cc1cccc(NNC(N)=S)c1C	none
COc1cc(NC2c3ccccc3C(=O)N2Cc2ccc3c(c2)OCO3)cc(OC)c1OC (stereo unspecified)	GPR7 antagonist 26 | GPR7 antag conf inactive | MCHR1 antag inactive
COC(=O)[C@@]1(Cc2ccc(F)cc2)[C@H]2c3cc(C(=O)N(C)C)n(Cc4ccc(OC)c(OC)c4)c3C[C@H]2CN1C(=O)c1ccccc1	none
O=C(c1cc2ccccc2o1)N1CCN(C/C=C/c2ccccc2)CC1	GPR7 antagonist 29 (no result: zfTRPN1 agonist, TRPML3 agonist) | GPR7 antag conf inactive | MCHR1 antag 21
Cc1nn(CC(=O)N2CCOCC2)c(=O)c2nn(-c3ccccc3)c(C)c12	none (no result: zfTRPN1 agonist, TRPML3 agonist)
O=[N+]([O-])c1cccc(N(CC(O)CN2CCCCC2)S(=O)(=O)c2ccccc2)c1 (stereo unspecified)	none (no result: zfTRPN1 agonist, TRPML3 agonist)
CC(C)CCn1c(=O)c2sccc2n2c(CCCC(=O)N3CCN(c4ccccn4)CC3)nnc12	none (no result: zfTRPN1 agonist, TRPML3 agonist)
Cc1cccc(Cn2c(C)nc3ccc([N+](=O)[O-])cc3c2=O)c1	GPR7 antagonist 45 (no result: zfTRPN1 agonist, TRPML3 agonist) | GPR7 antag conf 36 | MCHR1 antag 43
O=C(COC(=O)CNC(=O)c1ccccc1)Nc1ccc(F)c([N+](=O)[O-])c1	none
Cc1ccc(NC(=O)CN(C)C2CCCCC2)cc1Cl	GPR7 antagonist 25 (no result: OX1R antag-1, zfTRPN1 agonist, TRPML3 agonist, OX1R antag-2, CHO parental Ca) | GPR7 antag conf inactive | MCHR1 antag 24
Cc1ccccc1CNC(=O)c1ccc(CSCc2ccccc2)cc1	GPR7 antagonist 32 | GPR7 antag conf 25 | MCHR1 antag 48
O=C(N/N=C/c1ccncc1)c1ccccc1OCc1ccc(Br)cc1	GPR7 antagonist 31 | GPR7 antag conf 25 | MCHR1 antag 43
O=S(=O)(NC1=NCCC1)c1ccc(F)cc1F	none
CCOc1cc(CNCc2ccccc2)ccc1OCc1ccc(Cl)cc1	OX1R antag-1 69, GPR7 antagonist 66, CHO parental Ca 92 (no result: zfTRPN1 agonist, TRPML3 agonist) | GPR7 antag conf 56 | MCHR1 antag 78
Cc1ccc(NC(=O)c2cccnc2C(=O)O)nc1	none (no result: zfTRPN1 agonist, TRPML3 agonist)
OC(COc1ccc(F)cc1Cl)CN1CCC(Cc2ccccc2)CC1 (stereo unspecified)	GPR7 antagonist 42 (no result: zfTRPN1 agonist, TRPML3 agonist) | GPR7 antag conf inactive | MCHR1 antag 43
CNC[C@H](Cc1ccccc1)NC[C@@H](Cc1cccc2ccccc12)NCCc1ccc(C)cc1	GPR7 antagonist 43 (no result: zfTRPN1 agonist, TRPML3 agonist) | GPR7 antag conf 67 | MCHR1 antag 76
CC(=O)c1cccc(NC(=O)c2ccc(C)c(S(=O)(=O)N3CCOCC3)c2)c1	none (no result: zfTRPN1 agonist, TRPML3 agonist)
O=C(Cc1ccccc1)Nc1ccc(SC(F)F)cc1	none
CSc1cccc(NC(=O)CN(C2CCCCC2)S(C)(=O)=O)c1	GPR7 antagonist 28 | GPR7 antag conf inactive | MCHR1 antag inactive
CN(C)c1ccc(S(=O)(=O)N2CCC(Cc3ccccc3)CC2)cn1	none (no result: zfTRPN1 agonist, TRPML3 agonist, GPR7 antagonist)
O=C(COC(=O)c1ccccn1)NCc1ccccc1Cl	GPR7 antagonist 24 | GPR7 antag conf inactive | MCHR1 antag inactive
CNCC(O)Cn1c(C(F)(F)F)nc2ccccc21 (stereo unspecified)	GPR7 antagonist 31 | GPR7 antag conf inactive | MCHR1 antag inactive
COCCNC(=O)c1ccc(CSc2nc3ccccc3s2)cc1	GPR7 antagonist 31 (no result: zfTRPN1 agonist, TRPML3 agonist) | GPR7 antag conf inactive | MCHR1 antag 28
COc1cc(CNCc2ccccn2)ccc1OCc1ccc(Cl)c(Cl)c1	GPR7 antagonist 24 | GPR7 antag conf inactive | MCHR1 antag 68
Cc1ccc(C)c(NC(=O)CN(C)C(=O)c2oc3c(Cl)cccc3c2C)c1	none (no result: zfTRPN1 agonist, TRPML3 agonist, GPR7 antagonist)
O=C(O)C1CC(c2ccccc2)=Nc2ccccc2S1 (stereo unspecified)	none
CN(Cc1ccc(N(C)C)cc1)C(=O)c1cc2ccccc2o1	GPR7 antagonist 41 (no result: zfTRPN1 agonist, TRPML3 agonist) | GPR7 antag conf inactive | MCHR1 antag 26
Cc1ccc2c(c1)N(C(=O)CCC(=O)NC1CCN(Cc3ccccc3)CC1)CC(C)O2 (stereo unspecified)	none (no result: zfTRPN1 agonist, TRPML3 agonist)
CCC(=O)N1CCN(c2ccccc2NC(=O)COc2ccc(C(C)C)cc2)CC1	GPR7 antagonist 27 (no result: zfTRPN1 agonist, TRPML3 agonist) | GPR7 antag conf inactive | MCHR1 antag inactive

Bioassay records from PubChem.
